Results as given in paper PMC8865112 (Journal of Enzyme Inhibition and Medicinal Chemistry, 2022).

Key:
A549/DDP [1] = test: Apoptosis percentages; assay type: cell-based, human; conditions: DDP alone 2.0 μM, EDEA alone 1.0 and 2.0 μM
SGC7901/DDP [2] = test: CCK-8 cell growth and sensitisation to DDP; assay type: cell-based, human
In short: (§1)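 Exponential-phase cells were trypsinised, diluted to 5 × 10^7/l and plated, then cultured 24 h at 37 °C. Test compound was added where indicated (DMF <0.2%), and DDP (saline stock 5.0 mM) was added 1 h later. After 72 h at 37 °C, CCK-8 was applied for 2 h and A450 was read. Live cells were calculated as % of the no-DDP, no-inhibitor control. Done in triplicate.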

COC1/DDP = test: CCK-8 cell growth and sensitisation to DDP; assay type: cell-based, human
In short: as §1

SGC7901/DDP [3] = test: Apoptosis percentages; assay type: cell-based, human; conditions: DDP alone 2.0 μM, EDEA alone 1.0 and 2.0 μM
SK-OV-3/DDP = test: CCK-8 cell growth and sensitisation to DDP; assay type: cell-based, human; conditions: SK-OV-3/DDP cells versus SK-OV-3 cells
In short: as §1

A549/DDP [4] = test: CCK-8 cell growth and sensitisation to DDP; assay type: cell-based, human
In short: as §1

drug-resistant cancers = conditions: cited from earlier work

N.N.[Cl][Pt][Cl] [DDP, cisplatin]
effect of single agent on apoptosis percentages (A549/DDP [1]): did not greatly alter | IC50 value of DDP in resistant versus parental cells (SGC7901/DDP [2]): ~3 fold | IC50 value of DDP in resistant versus parental cells (COC1/DDP): ~4 fold | effect of single agent on apoptosis percentages (SGC7901/DDP [3]): did not greatly alter | IC50 value of DDP in resistant versus parental cells (SK-OV-3/DDP): ~4 fold | IC50 value of DDP in resistant versus parental cells (A549/DDP [4]): ~7 fold

C=C(CC)C(=O)c1ccc(OCC(=O)O)c(Cl)c1Cl [EAA, ethacrynic acid]
level that sensitised drug-resistant cancers to DDP in vitro (drug-resistant cancers): ~20 µM
